Assays:
Assay type in all cases: functional
[1] = test system: Mycobacterium tuberculosis; experiment: Antitubercular activity against Mycobacterium tuberculosis H37Rv T3 nitroreductase mutant
Method in brief: (§1)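 Broth dilution MIC99 against Mtb H37Rv (ATCC 27294) and its H37Rv mutants under aerobic conditions. Compound stocks were made in DMSO at 20 mM.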

[2] = test system: Mycobacterium tuberculosis; experiment: Antitubercular activity against Mycobacterium tuberculosis H37Rv 5A1 nitroreductase mutant; method in brief: as §1
[3] = test system: Mycobacterium tuberculosis; experiment: Antitubercular activity against Mycobacterium tuberculosis H37Rv T2 nitroreductase mutant; method in brief: as §1

Measured: MIC

C[C@H]1Oc2nc([N+](=O)[O-])cn2C[C@@H]1OCc1ccc(OC(F)(F)F)cc1
>100 µM: [1] | [2] | [3]

C[C@@H]1Oc2nc([N+](=O)[O-])cn2C[C@@H]1OCc1ccc(OC(F)(F)F)cc1
>100 µM: [1] | [2] | [3]

O=[N+]([O-])c1cn2c(n1)OC[C@@H](OCc1ccc(OC(F)(F)F)cc1)C2 [PRETOMANID]
>100 µM: [1] | [2] | [3]

Source: ChEMBL document CHEMBL1141552, “Synthesis and antitubercular activity of 7-(R)- and 7-(S)-methyl-2-nitro-6-(S)-(4-(trifluoromethoxy)benzyloxy)-6,7-dihydro-5H-imidazo[2,1-b][1,3]oxazines, analogues of PA-824” (Bioorg Med Chem Lett, 2008)
